Active and inactive are the calls of the source. No cut-off for these calls is given here.
Tests used:
HK-2 [1] = test: Inhibition of TGFbeta1-induced epithelial-mesenchymal transition in human HK2 cells assessed as reduction in fibronectin release at 30 uM measured after 36 hrs by ELISA; type: functional, cell-based
HK-2 [2] = test: Inhibition of TGFbeta1-induced epithelial-mesenchymal transition in human HK2 cells assessed as reduction in alpha-SMA expression at 30 uM measured after 36 hrs by Western blot analysis; type: functional, cell-based
[3] = biological target: T1, Short transient receptor potential channel 6 (Mus musculus, UniProt Q61143); test: Inhibition of mouse TRPC6 expressed in HEK293 cells assessed as reduction in M085-induced intracellular calcium flux pretreated for 5 mins followed by M085 addition measured after 300 secs by Fluo-8AM dye based FLIPR assay; type: cell-based
T1 sequence (Q61143 whole entry): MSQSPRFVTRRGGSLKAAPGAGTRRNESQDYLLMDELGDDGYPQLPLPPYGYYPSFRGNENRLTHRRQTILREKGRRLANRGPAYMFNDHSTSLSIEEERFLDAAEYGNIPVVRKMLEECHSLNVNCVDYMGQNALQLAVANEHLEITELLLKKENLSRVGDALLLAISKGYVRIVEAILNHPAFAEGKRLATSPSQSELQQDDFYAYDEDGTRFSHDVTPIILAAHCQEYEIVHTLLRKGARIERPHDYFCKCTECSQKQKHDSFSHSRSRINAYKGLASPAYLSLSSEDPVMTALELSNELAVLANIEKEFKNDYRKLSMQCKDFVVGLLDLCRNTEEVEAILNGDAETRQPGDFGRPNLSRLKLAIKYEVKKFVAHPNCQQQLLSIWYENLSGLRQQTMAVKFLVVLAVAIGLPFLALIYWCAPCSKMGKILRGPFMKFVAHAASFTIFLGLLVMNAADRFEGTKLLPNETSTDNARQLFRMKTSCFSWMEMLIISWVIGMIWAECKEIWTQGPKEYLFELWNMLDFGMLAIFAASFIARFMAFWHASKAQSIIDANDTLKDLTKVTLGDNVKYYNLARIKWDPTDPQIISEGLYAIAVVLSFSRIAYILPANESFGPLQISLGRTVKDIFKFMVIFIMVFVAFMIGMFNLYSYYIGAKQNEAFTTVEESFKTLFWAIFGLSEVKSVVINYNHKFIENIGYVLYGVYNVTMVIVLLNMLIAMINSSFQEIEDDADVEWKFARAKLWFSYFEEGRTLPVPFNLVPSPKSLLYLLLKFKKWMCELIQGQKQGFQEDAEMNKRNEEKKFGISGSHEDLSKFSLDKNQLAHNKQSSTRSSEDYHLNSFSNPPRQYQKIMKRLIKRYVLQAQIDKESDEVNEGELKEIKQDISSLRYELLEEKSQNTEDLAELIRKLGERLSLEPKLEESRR
Outline: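 HEK-293 cells stably expressing mouse TRPC6, on poly-D-lysine plates (~20 000 cells/well), cultured 6 h. Loaded with 4 μM Fluo-8/AM for 45 min, washed. FLIPR read: baseline 30 s, then compound or vehicle 5 min, then M085 (1 μM). Signal expressed as F/F0; AUC over 300 s after M085 used for concentration–response. Twice, each in triplicate.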

HK-2 [4] = test: Inhibition of TGFbeta1-induced epithelial-mesenchymal transition in human HK2 cells assessed as reversal of spindle-like morphology at 30 uM measured after 36 hrs; type: functional, cell-based
Outline: (§1)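 HK-2 cells kept in RPMI 1640 with 2 mg/mL NaHCO3, 10% FBS and 10 mM HEPES, then seeded at 6000 (96-well) or 40 000 (12-well) cells/well. Treated in serum-free medium with TGF-β1 (5 ng/mL), with or without test agent, for 36 h. Morphology scored as cell length/width ratio (n = 40). Run twice, each in duplicate.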

HK-2 [5] = test: Inhibition of TGFbeta1-induced epithelial-mesenchymal transition in human HK2 cells assessed as reduction in fibronectin release measured after 36 hrs by ELISA; type: functional, cell-based
HK-2 [6] = test: Effect on basal alpha-SMA expression in human HK2 cells at 1 uM after 36 hrs by Western blot analysis; type: ADME, cell-based; conditions: hk-2, 36 h
HK-2 [7] = test: Inhibition of TGFbeta1-induced epithelial-mesenchymal transition in human HK2 cells assessed as reversal of spindle-like morphology measured after 36 hrs; type: functional, cell-based; outline: as §1
HK-2 [8] = test: Effect on morphological changes in human HK2 cells at 1 uM measured after 36 hrs; type: ADME, cell-based; conditions: hk-2, 36 h
HK-2 [9] = test: Inhibition of TGFbeta1-induced epithelial-mesenchymal transition in human HK2 cells assessed as reduction in alpha-SMA expression measured after 36 hrs by Western blot analysis; type: functional, cell-based

| IC50 [3] | Structure (SMILES) | inhibition (HK-2 [1]) | inhibition (HK-2 [2]) | inhibition (HK-2 [4]) | inhibition (HK-2 [5]) | Activity (HK-2 [6]) | inhibition (HK-2 [7]) | Activity (HK-2 [8]) | inhibition (HK-2 [9]) |
| --- | --- | --- | --- | --- | --- | --- | --- | --- | --- |
| 25.6 µM | COc1cc(C(=O)OC[C@H]2O[C@@H](OC/C(C#N)=C/CO)[C@H](O)[C@@H](O)[C@@H]2O)ccc1O | Active | Active | Active | – | – | – | – | – |
| 24.5 µM | N#C/C(=C\CO)CO[C@@H]1O[C@H](COC(=O)c2ccc(O)cc2)[C@@H](O)[C@H](O)[C@H]1O | Active | Active | Active | – | – | – | – | – |
| – | Cl.Cl.N#Cc1ccc(O[C@@H]2c3ccccc3C[C@H]2N2CCC[C@@H](N)C2)c(Cl)c1 | – | – | – | Dose-dependent effect | Non-Toxic | Dose-dependent effect | Non-Toxic | Dose-dependent effect |
